Converted amounts (≈) assume the structure as drawn.
Assays:
Assay type in all cases: functional
Streptococcus pneumoniae [1] = experiment: Antimicrobial activity against Streptococcus pneumoniae 8 expressing inducible ermB after 20 hrs by agar dilution method; settings: Streptococcus pneumoniae, 20 h; read-out: MIC
Procedure, shortened: (§1)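 Streptococci, H. influenzae and M. catarrhalis were precultured on blood agar plates. Suspensions of about 10⁶ CFU/ml were inoculated onto sensitivity disk agar supplemented with 5% horse blood and incubated at 37 °C for 20 h. MIC was read as the lowest drug concentration with no visible growth.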

Streptococcus pneumoniae [2] = experiment: Antimicrobial activity against Streptococcus pneumoniae 9 expressing mefA after 20 hrs by agar dilution method; settings: Streptococcus pneumoniae, 20 h; read-out: MIC; procedure, shortened: as §1
Streptococcus pneumoniae [3] = experiment: Antimicrobial activity against Streptococcus pneumoniae 10 expressing mefA after 20 hrs by agar dilution method; settings: Streptococcus pneumoniae, 20 h; read-out: MIC; procedure, shortened: as §1
Streptococcus pyogenes [4] = experiment: Antimicrobial activity against drug-susceptible Streptococcus pyogenes 1 after 20 hrs by agar dilution method; settings: Streptococcus pyogenes, 20 h; read-out: MIC; procedure, shortened: as §1
Streptococcus pyogenes [5] = experiment: Antimicrobial activity against Streptococcus pyogenes 2 constitutively expressing ermB after 20 hrs by agar dilution method; procedure, shortened: as §1
Streptococcus pyogenes [6] = experiment: Antimicrobial activity against Streptococcus pyogenes 3 expressing mefA after 20 hrs by agar dilution method; settings: Streptococcus pyogenes, 20 h; read-out: MIC; procedure, shortened: as §1
Moraxella catarrhalis [7] = experiment: Antimicrobial activity against drug-susceptible Moraxella catarrhalis 1 after 20 hrs by agar dilution method; settings: Moraxella catarrhalis, 20 h; read-out: MIC; procedure, shortened: as §1
Moraxella catarrhalis [8] = experiment: Antimicrobial activity against drug-susceptible Moraxella catarrhalis 2 after 20 hrs by agar dilution method; settings: Moraxella catarrhalis, 20 h; read-out: MIC; procedure, shortened: as §1
Haemophilus influenzae [9] = experiment: Antimicrobial activity against drug-susceptible Haemophilus influenzae 1 after 20 hrs by agar dilution method; settings: Haemophilus influenzae, 20 h; read-out: MIC; procedure, shortened: as §1
Haemophilus influenzae [10] = experiment: Antimicrobial activity against drug-susceptible Haemophilus influenzae 2 after 20 hrs by agar dilution method; settings: Haemophilus influenzae, 20 h; read-out: MIC; procedure, shortened: as §1
Haemophilus influenzae [11] = experiment: Antimicrobial activity against drug-susceptible Haemophilus influenzae 3 after 20 hrs by agar dilution method; settings: Haemophilus influenzae, 20 h; read-out: MIC; procedure, shortened: as §1
Haemophilus influenzae [12] = experiment: Antimicrobial activity against drug-susceptible Haemophilus influenzae 4 after 20 hrs by agar dilution method; settings: Haemophilus influenzae, 20 h; read-out: MIC; procedure, shortened: as §1
Staphylococcus aureus [13] = experiment: Antimicrobial activity against drug-susceptible Staphylococcus aureus 209P JC-1 after 20 hrs by agar dilution method; settings: Staphylococcus aureus, 209P, 20 h; read-out: MIC
Procedure, shortened: (§2)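 Agar dilution MIC. S. aureus seed culture was grown in sensitivity test broth. Cell suspension (about 10⁶ CFU/ml) was inoculated onto sensitivity disk agar with 5% horse blood and incubated at 37 °C for 20 h. MIC was the lowest drug concentration that prevented visible growth.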

Staphylococcus aureus [14] = experiment: Antimicrobial activity against drug-susceptible Staphylococcus aureus 2 after 20 hrs by agar dilution method; settings: Staphylococcus aureus, 20 h; read-out: MIC; procedure, shortened: as §2
Staphylococcus aureus [15] = experiment: Antimicrobial activity against drug-susceptible Staphylococcus aureus 3 after 20 hrs by agar dilution method; settings: Staphylococcus aureus, 20 h; read-out: MIC; procedure, shortened: as §2
Staphylococcus aureus [16] = experiment: Antimicrobial activity against Staphylococcus aureus 4 constitutively expressing ermA after 20 hrs by agar dilution method; procedure, shortened: as §2
Staphylococcus aureus [17] = experiment: Antimicrobial activity against Staphylococcus aureus 5 expressing inducible ermB after 20 hrs by agar dilution method; settings: Staphylococcus aureus, 20 h; read-out: MIC; procedure, shortened: as §2
Streptococcus pneumoniae [18] = experiment: Antimicrobial activity against drug-susceptible Streptococcus pneumoniae DP1 Type1 after 20 hrs by agar dilution method; settings: Streptococcus pneumoniae, 20 h; read-out: MIC; procedure, shortened: as §1
Streptococcus pneumoniae [19] = experiment: Antimicrobial activity against drug-susceptible Streptococcus pneumoniae 2 after 20 hrs by agar dilution method; settings: Streptococcus pneumoniae, 20 h; read-out: MIC; procedure, shortened: as §1
Streptococcus pneumoniae [20] = experiment: Antimicrobial activity against drug-susceptible Streptococcus pneumoniae 3 after 20 hrs by agar dilution method; settings: Streptococcus pneumoniae, 20 h; read-out: MIC; procedure, shortened: as §1
Streptococcus pneumoniae [21] = experiment: Antimicrobial activity against Streptococcus pneumoniae 4 constitutively expressing ermB after 20 hrs by agar dilution method; settings: Streptococcus pneumoniae, 20 h; read-out: MIC; procedure, shortened: as §1
Streptococcus pneumoniae [22] = experiment: Antimicrobial activity against Streptococcus pneumoniae 5 constitutively expressing ermB/mefA after 20 hrs by agar dilution method; settings: Streptococcus pneumoniae, 20 h; read-out: MIC; procedure, shortened: as §1
Streptococcus pneumoniae [23] = experiment: Antimicrobial activity against Streptococcus pneumoniae 6 constitutively expressing ermB after 20 hrs by agar dilution method; settings: Streptococcus pneumoniae, 20 h; read-out: MIC; procedure, shortened: as §1
Streptococcus pneumoniae [24] = experiment: Antimicrobial activity against Streptococcus pneumoniae 7 expressing inducible ermB after 20 hrs by agar dilution method; settings: Streptococcus pneumoniae, 20 h; read-out: MIC; procedure, shortened: as §1
Staphylococcus aureus [25] = experiment: Antimicrobial activity against Staphylococcus aureus 6 expressing inducible ermB after 20 hrs by agar dilution method; procedure, shortened: as §2

Row | Compound | MIC (Streptococcus pneumoniae [1]) [µg/mL] | MIC (Streptococcus pneumoniae [2]) [µg/mL] | MIC (Streptococcus pneumoniae [3]) [µg/mL] | MIC (Streptococcus pyogenes [4]) [µg/mL] | MIC (Streptococcus pyogenes [5]) [µg/mL] | MIC (Streptococcus pyogenes [6]) [µg/mL] | MIC (Moraxella catarrhalis [7]) [µg/mL] | MIC (Moraxella catarrhalis [8]) [µg/mL] | MIC (Haemophilus influenzae [9]) [µg/mL] | MIC (Haemophilus influenzae [10]) [µg/mL] | MIC (Haemophilus influenzae [11]) [µg/mL] | MIC (Haemophilus influenzae [12]) [µg/mL] | MIC (Staphylococcus aureus [13]) [µg/mL] | MIC (Staphylococcus aureus [14]) [µg/mL] | MIC (Staphylococcus aureus [15]) [µg/mL] | MIC (Staphylococcus aureus [16]) [µg/mL] | MIC (Staphylococcus aureus [17]) [µg/mL] | MIC (Streptococcus pneumoniae [18]) [µg/mL] | MIC (Streptococcus pneumoniae [19]) [µg/mL] | MIC (Streptococcus pneumoniae [20]) [µg/mL] | other results
1 | CCOC(=O)[C@H]1[C@H](C)O[C@@H](O[C@H]2[C@H](N(C)C)[C@@H](O)[C@H](O[C@H]3[C@@H](CC=O)C[C@@H](C)[C@@H](O)CN(C)CCC[C@H](C/C=C/c4ccnc5ccccc45)OC(=O)C[C@@H](OC(=O)CC)[C@@H]3OC)O[C@@H]2C)C[C@@]1(C)O | 4 (≈ 4.06 µM) | 0.06 (≈ 0.0608 µM) | 0.06 (≈ 0.0608 µM) | 0.13 (≈ 0.132 µM) | > 128 | 0.5 (≈ 0.507 µM) | 1 (≈ 1.01 µM) | 1 (≈ 1.01 µM) | 32 (≈ 32.4 µM) | 2 (≈ 2.03 µM) | 8 (≈ 8.11 µM) | 8 (≈ 8.11 µM) | 0.25 (≈ 0.253 µM) | 1 (≈ 1.01 µM) | 0.25 (≈ 0.253 µM) | > 128 | 0.25 (≈ 0.253 µM) | 0.03 (≈ 0.0304 µM) | 0.06 (≈ 0.0608 µM) | 0.015 (≈ 0.0152 µM) | MIC (Streptococcus pneumoniae [21]): > 128 µg/mL; MIC (Streptococcus pneumoniae [22]): > 128 µg/mL; MIC (Streptococcus pneumoniae [23]): > 128 µg/mL; MIC (Streptococcus pneumoniae [24]): 8 µg/mL (≈ 8.11 µM); MIC (Staphylococcus aureus [25]): 0.5 µg/mL (≈ 0.507 µM)
2 | CCOC(=O)[C@H]1[C@H](C)O[C@@H](O[C@H]2[C@H](N(C)C)[C@@H](O)[C@H](O[C@H]3[C@@H](CC=O)C[C@@H](C)[C@@H](O)CN(C)CCC[C@@H](CCCc4ccnc5ccccc45)OC(=O)C[C@@H](OC(=O)CC)[C@@H]3OC)O[C@@H]2C)C[C@@]1(C)O | 32 (≈ 32.4 µM) | 0.06 (≈ 0.0607 µM) | 0.06 (≈ 0.0607 µM) | 0.13 (≈ 0.132 µM) | > 128 | 0.5 (≈ 0.506 µM) | 2 (≈ 2.02 µM) | 2 (≈ 2.02 µM) | 64 (≈ 64.8 µM) | 4 (≈ 4.05 µM) | 8 (≈ 8.1 µM) | 8 (≈ 8.1 µM) | 0.25 (≈ 0.253 µM) | 0.5 (≈ 0.506 µM) | 0.25 (≈ 0.253 µM) | > 128 | 0.25 (≈ 0.253 µM) | 0.03 (≈ 0.0304 µM) | 0.06 (≈ 0.0607 µM) | 0.06 (≈ 0.0607 µM) | MIC (Streptococcus pneumoniae [21]): > 128 µg/mL; MIC (Streptococcus pneumoniae [22]): > 128 µg/mL; MIC (Streptococcus pneumoniae [23]): > 128 µg/mL; MIC (Streptococcus pneumoniae [24]): 32 µg/mL (≈ 32.4 µM); MIC (Staphylococcus aureus [25]): 0.5 µg/mL (≈ 0.506 µM)
3 | CCOC(=O)[C@H]1[C@H](C)O[C@@H](O[C@H]2[C@H](N(C)C)[C@@H](O)[C@H](O[C@H]3[C@@H](CC=O)C[C@@H](C)[C@@H](O)CN(C)CCC[C@H](C/C=C/c4cccnc4)OC(=O)C[C@@H](OC(=O)CC)[C@@H]3OC)O[C@@H]2C)C[C@@]1(C)O | 32 (≈ 34.2 µM) | 0.03 (≈ 0.032 µM) | 0.03 (≈ 0.032 µM) | 0.06 (≈ 0.0641 µM) | > 128 | 0.5 (≈ 0.534 µM) | 1 (≈ 1.07 µM) | 1 (≈ 1.07 µM) | 32 (≈ 34.2 µM) | 2 (≈ 2.14 µM) | 8 (≈ 8.55 µM) | 16 (≈ 17.1 µM) | 0.5 (≈ 0.534 µM) | 1 (≈ 1.07 µM) | 0.25 (≈ 0.267 µM) | > 128 | 0.25 (≈ 0.267 µM) | 0.015 (≈ 0.016 µM) | 0.03 (≈ 0.032 µM) | 0.03 (≈ 0.032 µM) | MIC (Streptococcus pneumoniae [21]): > 128 µg/mL; MIC (Streptococcus pneumoniae [22]): > 128 µg/mL; MIC (Streptococcus pneumoniae [23]): > 128 µg/mL; MIC (Streptococcus pneumoniae [24]): 32 µg/mL (≈ 34.2 µM); MIC (Staphylococcus aureus [25]): 0.5 µg/mL (≈ 0.534 µM)

From ChEMBL document CHEMBL1151705, “Novel azalides derived from 16-membered macrolides. Part II: Isolation of the linear 9-formylcarboxylic acid and its sequential macrocyclization with an amino alcohol or an azidoamine” (2008)
